Source: PubChem (several laboratories)
Most compounds without a hit are left out; they make up all but 1.5% or so of the library.
NR2E3 ag-1 = NR2E3 (human) agonism; AID 2300; inhibition of corepressor binding, % at 4.78 µM; hit rate 0.12% among 320,000; GST-NR2E3/biotin-RetCOR TR-FRET, 1536-well;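 active means percent inhibition above the cutoff of mean plus 3 SD of all tested compounds, set per screening campaign, cut at about 20% in these data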
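Format: 1536-well format; test system: GST-NR2E3 and biotin-RetCOR proteins; read-out basis: percent inhibition of TR-FRET ratio; timing: 5 h incubation at 4 °C; detection: time-resolved FRET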
NR2E3 ag-2 = human photoreceptor-specific nuclear receptor agonism; CHO-S Gal4-NCOR/VP16-NR2E3 two-hybrid, luciferase; inhibition of corepressor binding, % at 3.98 µM; hit rate 0.35% among 360,000;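 active means inhibition above the mean of all tested compounds plus 3 SD, cut at about 70% in these data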;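 further: higher means lower luciferase signal from less NR2E3 corepressor binding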
Jurkat NFkB inh = inhibitors of the PMA/ionomycin-induced NF-kB reporter in Jurkat cells; PMA/ionomycin-induced NF-kB luciferase reporter, luminescence; inhibition, % at 4 µM; hit rate 0.53% among 330,000; AID 435003; in the data active means inhibition above about 50%
GASC-1 inh = human JMJD2C demethylase inhibition | inhibition, % at 2.35 µM | Q9H3R0 | AID 2099 | GST-JMJD2C(1-420) H3K9me3 demethylation, DELFIA europium | hit rate 0.069% among 330,000;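 active means more than half of a compound's replicate wells show inhibition beyond 50%, single wells judged on their own value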;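 further: signal counts dimethyl H3K9 product captured on neutravidin plate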
Target sequence (Q9H3R0 1-420 limits assumed): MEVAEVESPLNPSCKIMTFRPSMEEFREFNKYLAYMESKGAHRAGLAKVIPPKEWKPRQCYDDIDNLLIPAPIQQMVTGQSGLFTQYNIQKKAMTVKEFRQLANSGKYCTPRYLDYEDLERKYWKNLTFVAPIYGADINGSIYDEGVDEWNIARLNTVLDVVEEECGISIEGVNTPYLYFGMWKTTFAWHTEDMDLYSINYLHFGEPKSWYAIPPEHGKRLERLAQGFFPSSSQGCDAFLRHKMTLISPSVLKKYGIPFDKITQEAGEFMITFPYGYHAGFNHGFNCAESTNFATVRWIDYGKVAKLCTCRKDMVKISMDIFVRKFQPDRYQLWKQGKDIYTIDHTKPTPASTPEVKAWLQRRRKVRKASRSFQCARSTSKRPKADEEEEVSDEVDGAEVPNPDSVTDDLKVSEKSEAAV
GalR3 antag = human GalR3 antagonism; AID 651719; inhibition, % at 3 µM; HEK293 GalR3-CNG cAMP membrane potential fluorescence; galR3 body fused to GalR1 C-terminus; hit rate 0.44% among 360,000;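 active means inhibition above the screen-wide average plus 3 SD, cut at about 13% in these data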;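 further: forskolin and galanin both at EC90 stimulate the cells; cAMP rise reported by CNG channel membrane potential dye signal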
697 NFkB inh = inhibitors of the PMA/ionomycin-induced NF-kB reporter in 697 B cells; 697 B-cell NF-kB luciferase reporter, 16 h; inhibition, % at 4 µM; hit rate 0.33% among 330,000; AID 435022; in the data active means inhibition above about 35%
697 NFkB conf = lowers PMA/ionomycin-induced NF-kB signal in 697 B cells; shares compounds with 697 NFkB inh; hit rate 35% among 2,000; 697 B-cell NF-kB luciferase, 16 h; inhibition, % at 4 µM; AID 449746; in the data active means inhibition mostly above about 28%, no sharp cut-off; inactive means mostly below about 22%
Numbers stand for hits; - = inactive; . = no result given; ! = not active in a repeat.

SMILES	NR2E3 ag-1	NR2E3 ag-2	Jurkat NFkB inh	GASC-1 inh	GalR3 antag	697 NFkB inh	697 NFkB conf
O=C(Nc1cccc(C(=O)Nc2cccc(Br)c2)c1)c1ccccc1	-	-	-	-	-	-	.
Nc1nc(Nc2ccccc2F)sc1C(=O)c1ccccc1	-	-	-	-	-	-	-
O=C(c1cccc(S(=O)(=O)N2CCOCC2)c1)N1CCCC1	-	-	-	-	-	36.5	-
Cc1cc(OCC(=O)NC2CC2)c2c(C)c(C)c(=O)oc2c1	-	-	-	-	-	36	29
CCCc1cc(=O)oc2c3c(cc(OCC(=O)N[C@@H](C)C(=O)O)c12)OC(C)(C)CC3	-	-	-	-	-	-	.
CC(=O)c1ccc(NC(=O)C2CC(=O)N(C(C)C)C2)cc1 (configuration not stated)	-	-	-	-	-	-	.
O=C(Nc1ccc(Cl)c(Cl)c1)Nc1ccccc1C(=O)O	-	-	-	-	-	-	-
CC12CCC(=O)C=C1CCC1C2CCC2(C)C1CC1C3C(=O)N(Cc4ccccc4)C(=O)C3CC(=O)C12 (configuration not stated)	.	-	.	.	-	.	.
CCCc1ccc(-c2cc(C(=O)N3CCN(c4ccccn4)CC3)c3ccccc3n2)cc1	-	-	-	-	-	-	-
CCN(CC(=O)Nc1c(F)cccc1F)C(=O)c1cc(S(=O)(=O)N2CCOCC2)ccc1N1CCCC1	-	-	-	-	-	39.6	32.2
Cn1c(=O)cc(OCCCC(=O)N2CCCCC2)c2ccccc21	-	-	-	-	-	38.5	42.0
CC(C)Oc1ccc(C(=O)Nc2c3c(nn2C(C)(C)C)CS(=O)(=O)C3)cc1	-	-	-	-	-	-	.
Cc1ccc(-n2ncc3c(NCc4cccnc4)ncnc32)cc1C	-	-	-	-	-	-	-
Cc1c(NC(=O)c2cc(-c3cccs3)nc3ccccc23)c(=O)n(-c2ccccc2)n1C	-	-	-	-	-	39	-
CN(C)S(=O)(=O)c1ccc(C(=O)OCCn2cnc3c2c(=O)n(C)c(=O)n3C)cc1	-	-	-	.	-	-	.
NS(=O)(=O)c1cc2c(cc1Cl)NC(Cc1ccccc1)NS2(=O)=O (configuration not stated)	-	-	-	-	-	-	.
Cn1c(=O)cc(OCCCC(=O)NC2CCCC2)c2ccccc21	-	-	-	-	-	68.5	46.2
Cc1ccccc1N1CCN(C2CCCN(C(=O)c3cnsn3)C2)CC1 (configuration not stated)	-	-	-	-	-	-	.
CCc1ccc2oc(-c3cccc(N)c3)nc2c1	-	-	-	-	-	-	-
CCN(CC)c1ccc2cc(NC(=O)CCC(=O)O)c(=O)oc2c1	-	-	-	-	-	80	72
O=C(Nc1cccc2ccccc12)c1ccc(OC(=S)N2CCOCC2)cc1	-	-	-	-	-	-	-
CS(=O)(=O)N(CC(=O)N1CCN(c2ccccc2F)CC1)c1cccc(C(F)(F)F)c1	-	-	-	-	-	-	.
C(=C\c1ccc2ccccc2n1)/c1ccccc1	-	-	-	-	-	-	-
CCC(C)NC(=O)c1cn(CC)c2cc(N3CCN(C(=O)c4ccco4)CC3)c(F)cc2c1=O (configuration not stated)	-	-	-	-	-	-	.
CCCCNc1ncnc2c1cnn2-c1ccc(Cl)cc1	-	-	-	-	-	-	-
SMILES	NR2E3 ag-1	NR2E3 ag-2	Jurkat NFkB inh	GASC-1 inh	GalR3 antag	697 NFkB inh	697 NFkB conf
CCC(CC)C(=O)Nc1ccc(Sc2ccc([N+](=O)[O-])cc2)cc1	-	-	-	-	-	37	30
CCCn1c(N)c(C(=O)CSc2nnc(N)s2)c(=O)[nH]c1=O	-	-	-	-	-	-	.
CC1=CC(C)(C)Nc2ccc(OC(=O)c3ccco3)cc21	-	-	-	-	-	78.6	38.2
N#Cc1cnc(NOCc2ccc(Cl)cc2)nc1	-	-	-	-	-	-	.
COc1ccc(C(=O)c2coc3ccc(OC(C)=O)cc23)cc1	-	-	-	-	-	-	-
CCn1cc(C(=O)O)c(=O)c2cnc(N3CCN(C(=S)Nc4ccccc4Cl)CC3)nc21	-	-	-	-	-	-	.
CCOC(=O)N1CCN(c2ncnc3c2[nH]c2ccc(OC)cc23)CC1	-	-	-	-	-	36.7	37.9
CCc1nc2ccc(C(=O)N3CCN(S(=O)(=O)CC)CC3)cn2c1N(CC)Cc1cccc(Br)c1	.	-	.	.	-	.	.
O=C(CSc1nnc(Nc2ccccc2F)s1)NC1CC1	-	-	-	-	-	-	.
Cc1cc(=O)n(-c2ccc(C(=O)O)cc2)[nH]1	-	-	-	-	-	-	.
COc1ccc(-c2cc(-c3ccccc3)c(C#N)c(S(C)(=O)=O)n2)cc1	-	-	-	-	-	-	.
CCOC(=O)c1c(NC(=O)c2c(-c3ccccc3)noc2C)sc(C)c1-c1ccccc1	-	-	-	-	-	-	-
O=C(Cc1ccc(S(=O)(=O)N2CCCC2)s1)N1CCN(c2ccccc2)CC1	-	-	-	-	-	-	.
CCN1C(=O)c2cccc3c(S(=O)(=O)Nc4ccccn4)ccc1c23	-	-	-	-	-	58	54
CC1=CC(C)(C)Nc2ccc(OC(=O)CN3C(=O)CCC3=O)cc21	-	-	-	-	-	64.5	47.9
O=C(c1ccoc1)N1CCC2(CC1)Oc1ccc(Cl)cc1C(=O)C21CC(c2ccc(Cl)cc2)=NO1 (configuration not stated)	-	-	-	-	-	-	.
O=C(Oc1cccc(/C=N/Nc2nc(N3CCOCC3)nc(N3CCOCC3)n2)c1)c1ccco1	-	-	-	-	-	44.3	24.6
COc1ccc(C(=O)Nc2cccc(-c3cnc4ccccc4n3)c2)cc1	-	-	-	-	-	-	.
O=[N+]([O-])c1ccc(/C=C/c2ccc3ccccc3n2)cc1	-	-	-	-	-	-	-
Cc1c(CN2CCN(CC(C)C)C(CCO)C2)[nH]c2ccc(Cl)cc12 (configuration not stated)	-	-	-	-	-	-	.
CCc1ccc2[nH]c3nc(N/N=C/c4cccc(O)c4)nnc3c2c1	-	-	-	-	-	60	76
CC(C)CN(C(=O)COC(=O)C12CC3CC(CC(C3)C1)C2)c1c(N)n(Cc2ccccc2)c(=O)[nH]c1=O	-	-	-	-	-	50	52
CCNC(=S)Nc1ccc(OCc2nc3ccccc3s2)cc1	-	-	-	-	-	-	.
O=C1c2ccccc2C(=O)C1c1ccnc2ccccc12	-	-	-	-	-	-	-
NC(=O)c1c(NC(NC(=O)c2ccco2)(C(F)(F)F)C(F)(F)F)sc2c1CCCC2	-	-	-	-	-	39	-
Cc1ccc(-c2cn(-c3ccccc3)c3[n+]2CCCS3)cc1	-	-	-	-	-	56!	35
CCCC(=O)Nc1ccc(Sc2ccc([N+](=O)[O-])cc2)cc1	-	-	-	-	-	41	35
CCOc1ccc(-c2nnc(SCC(=O)Nc3cc(C)on3)o2)cc1	-	-	-	-	-	-	41.2
Cc1cccc(OCC(=O)Nc2ccc3c(c2)OCCO3)c1	-	-	-	-	-	-	.
CCn1cc(C(=O)O)c(=O)c2cc(F)c(N3CCN(C(=S)NC(=O)c4ccc(Br)cc4)CC3)cc21	-	-	-	-	-	38.2	-
